Results as given in ChEMBL document CHEMBL1126893, “Synthesis and CLOGP correlation of imidooxy anticonvulsants” (J Med Chem, 1993).

Tests used:
Type in all cases: functional
Mus musculus [1] = test: Anticonvulsant activity was measured by maximal electroshock test on mice at 30 min at the dose of 100 mg/kg; number of animals protected/number of animals tested, 1/3
Mus musculus [2] = test: Anticonvulsant activity was measured by rotarod toxicity test on mice at 4 hr at the dose of 50 mg/kg; number of animals protected/number of animals tested, number of animals protected/number of animals tested, 0/4
Mus musculus [3] = test: Anticonvulsant activity was measured by rotarod toxicity test on mice at 2 hr at the dose of 50 mg/kg; number of animals protected/number of animals tested, 0/4
Mus musculus [4] = test: Anticonvulsant activity was measured by subcutaneous pentylenetetrazole test on mice at 4 h at the dose of 300 mg/kg; number of animals protected/number of animals tested, 0/1
Mus musculus [5] = test: Anticonvulsant activity was measured by maximal electroshock test on mice at 30 min at the dose of 300 mg/kg; number of animals protected/number of animals tested, 1/1
Mus musculus [6] = test: Anticonvulsant activity was measured by maximal electroshock test on mice at 4 hr at the dose of 100 mg/kg; number of animals protected/number of animals tested, 0/3
Mus musculus [7] = test: Anticonvulsant activity was measured by subcutaneous pentylenetetrazole test on mice at 4 hr at the dose of 100 mg/kg; number of animals protected/number of animals tested, 0/1
Mus musculus [8] = test: Anticonvulsant activity was measured by rotarod toxicity test on mice at 30 min at the dose of 100 mg/kg; number of animals protected/number of animals tested, 0/8
Mus musculus [9] = test: Anticonvulsant activity was measured by rotarod toxicity teston mice at 0.25 hr at the dose of 50 mg/kg; number of animals protected/number of animals tested, 0/4
Mus musculus [10] = test: Anticonvulsant activity was measured by maximal electroshock test on mice at 4 hr at the dose of 300 mg/kg; number of animals protected/number of animals tested, 0/1
Mus musculus [11] = test: Anticonvulsant activity was measured by maximal electroshock test on mice at 2 hr at the dose of 50 mg/kg; number of animals protected/number of animals tested, 2/4
Mus musculus [12] = test: Anticonvulsant activity was measured by subcutaneous pentylenetetrazole test on mice at 30 min at the dose of 300 mg/kg; number of animals protected/number of animals tested, 5/5
Mus musculus [13] = test: Anticonvulsant activity was measured by rotarod toxicity test on mice at 30 min at the dose of 300 mg/kg; number of animals protected/number of animals tested, 0/4
Mus musculus [14] = test: Anticonvulsant activity was measured by rotarod toxicity test on mice at 4 h at the dose of 300 mg/kg; number of animals protected/number of animals tested, 0/2
Mus musculus [15] = test: Anticonvulsant activity was measured by maximal electroshock test on mice at 4 hr at the dose of 50 mg/kg; number of animals protected/number of animals tested, 0/4
Mus musculus [16] = test: Anticonvulsant activity was measured by maximal electroshock test on mice at 0.25 hr at the dose of 50 mg/kg; number of animals protected/number of animals tested, 0/4
Mus musculus [17] = test: Anticonvulsant activity was measured by maximal electroshock test on mice at 0.50 hr at the dose of 50 mg/kg; number of animals protected/number of animals tested, 0/4
Mus musculus [18] = test: Anticonvulsant activity was measured by rotarod toxicity teston mice at 0.50 hr at the dose of 50 mg/kg; number of animals protected/number of animals tested, 0/4
Mus musculus [19] = test: Anticonvulsant activity was measured by rotarod toxicity test on mice at 4 hr at the dose of 100 mg/kg; number of animals protected/number of animals tested, 0/4
Mus musculus [20] = test: Anticonvulsant activity was measured by subcutaneous pentylenetetrazole test on mice at 30 min at the dose of 100 mg/kg; number of animals protected/number of animals tested, 2/5
Mus musculus [21] = test: Anticonvulsant activity was measured by rotarod toxicity test on mice at 2 hr at the dose of 50 mg/kg;number of animals protected/number of animals tested 0/4
Mus musculus [22] = test: Anticonvulsant activity was measured by rotarod toxicity test on mice at 1 hr at the dose of 50 mg/kg; number of animals protected/number of animals tested 0/4
Mus musculus [23] = test: Anticonvulsant activity was measured by rotarod toxicity teston mice at 0.25 hr at the dose of 50 mg/kg; number of animals protected/number of animals tested 0/4
Mus musculus [24] = test: Anticonvulsant activity was measured by subcutaneous pentylenetetrazole test on mice at 30 min at the dose of 100 mg/kg; number of animals protected/number of animals tested, 0/1
Mus musculus [25] = test: Anticonvulsant activity was measured by rotarod toxicity test on mice at 4 hr at the dose of 300 mg/kg; number of animals protected/number of animals tested, 2/2
Mus musculus [26] = test: Anticonvulsant activity was measured by maximal electroshock test on mice at 4 hr at the dose of 50 mg/kg; number of animals protected/number of animals tested 0/4
Mus musculus [27] = test: Anticonvulsant activity was measured by maximal electroshock test on mice at 30 min at the dose of 100 mg/kg; number of animals protected/number of animals tested, 2/3
Mus musculus [28] = test: Anticonvulsant activity was measured by maximal electroshock test on mice at 0.25 hr at the dose of 50 mg/kg; number of animals protected/number of animals tested 0/4
Mus musculus [29] = test: Anticonvulsant activity was measured by rotarod toxicity test on mice at 4 hr at the dose of 50 mg/kg; number of animals protected/number of animals tested 0/4
Mus musculus [30] = test: Anticonvulsant activity was measured by maximal electroshock test on mice at 2 hr at the dose of 50 mg/kg; number of animals protected/number of animals tested 0/4
Mus musculus [31] = test: Anticonvulsant activity was measured by rotarod toxicity teston mice at 0.50 hr at the dose of 50 mg/kg; number of animals protected/number of animals tested 0/4
Mus musculus [32] = test: Anticonvulsant activity was measured by subcutaneous pentylenetetrazole test on mice at 4 hr at the dose of 100 mg/kg; number of animals protected/number of animals tested, 0/3
Mus musculus [33] = test: Anticonvulsant activity was measured by subcutaneous pentylenetetrazole test on mice at 30 min at the dose of 300 mg/kg; number of animals protected/number of animals tested, 1/1
Mus musculus [34] = test: Anticonvulsant activity was measured by subcutaneous pentylenetetrazole test on mice at 0.50 hr at the dose of 50 mg/kg; number of animals protected/number of animals tested 0/4
Mus musculus [35] = test: Anticonvulsant activity was measured by maximal electroshock test on mice at 0.50 hr at the dose of 50 mg/kg; number of animals protected/number of animals tested 0/4
Mus musculus [36] = test: Anticonvulsant activity was measured by rotarod toxicity test on mice at 30 min at the dose of 300 mg/kg; number of animals protected/number of animals tested, 4/4
Mus musculus [37] = test: Anticonvulsant activity was measured by maximal electroshock test on mice at 1 hr at the dose of 50 mg/kg; number of animals protected/number of animals tested 1/4
Mus musculus [38] = test: Anticonvulsant activity was measured by rotarod toxicity test on mice at 4 hr at the dose of 100 mg/kg; number of animals protected/number of animals tested 0/4
Mus musculus [39] = test: Anticonvulsant activity was measured by rotarod toxicity test on mice at 1 hr at the dose of 100 mg/kg; number of animals protected/number of animals tested 0/2
Mus musculus [40] = test: Elevation of threshold for electroshock induced seizures in mice was measured by ip administration after 0.5 hr at the dose of 150 mg/kg; No. of mice protected/no tested 3/12; details: route intraperitoneal
Mus musculus [41] = test: Anticonvulsant activity was measured by rotarod toxicity test on mice at 30 min at the dose of 300 mg/kg; number of animals protected/number of animals tested 1/4
Mus musculus [42] = test: Time of peak effect of toxicity of compound was measured by both MES and sc Met test in mice
Method in brief: (§1)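 Phase II quantification in mice after ip dosing. ED50 (scMet or MES) measured at the time of peak effect. TD50 (rotorod neurologic deficit) measured at the time of peak neurologic deficit. Medians and 95% confidence limits by the Litchfield-Wilcoxon method. Protective index = TD50/ED50. Time of peak effect determined in the MES or scMet test.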

Mus musculus [43] = test: Anticonvulsant activity was measured by subcutaneous pentylenetetrazole test on mice at 4 hr at the dose of 300 mg/kg; number of animals protected/number of animals tested 1/1
Mus musculus [44] = test: Elevation of threshold for electroshock induced seizures in mice was measured by ip administration after 0.5 hr at the dose of 100 mg/kg; No. of mice protected/no tested 1/12; details: route intraperitoneal
Mus musculus [45] = test: Anticonvulsant activity was measured by maximal electroshock test on mice at 0.25 hr at the dose of 100 mg/kg; number of animals protected/number of animals tested 0/2
Mus musculus [46] = test: Anticonvulsant activity was measured by maximal electroshock test on mice at 30 min at the dose of 300 mg/kg; number of animals protected/number of animals tested 1/1
Mus musculus [47] = test: Anticonvulsant activity was measured by rotarod toxicity test on mice at 4 h at the dose of 300 mg/kg; number of animals protected/number of animals tested 0/2
Mus musculus [48] = test: Elevation of threshold for electroshock induced seizures in mice was measured by ip administration after 0.5 hr at the dose of 200 mg/kg; No. of mice protected/no tested 5/12; details: route intraperitoneal
Mus musculus [49] = test: Effective dose was measured in mouse by subcutaneous pentylenetetrazole method by ip administration.; method in brief: as §1
Mus musculus [50] = test: Elevation of threshold for electroshock induced seizures in mice was measured by ip administration after 0.5 hr at the dose of 250 mg/kg; No. of mice protected/no tested 5/8; details: route intraperitoneal
Mus musculus [51] = test: Anticonvulsant activity was measured by rotarod toxicity teston mice at 0.25 hr at the dose of 100 mg/kg; number of animals protected/number of animals tested 0/2
Mus musculus [52] = test: Time of peak effect of activity of compound was measured by both MES and sc Met test in mice; method in brief: as §1
Mus musculus [53] = test: Effective dose was measured in mouse by maximal electroshock method by ip administration.; method in brief: as §1
Mus musculus [54] = organism: Mus musculus; test: Protective index (TD50/ED50) value in scMET test in mice; method in brief: as §1
Mus musculus [55] = test: Anticonvulsant activity was measured by subcutaneous pentylenetetrazole test on mice at 30 min at the dose of 300 mg/kg; number of animals protected/number of animals tested 1/1
Mus musculus [56] = organism: Mus musculus; test: ED50 value of compound was expressed as dose protecting 50% of mice from tonic hind limb extension; details: Hindlimb
Method in brief: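 Maximal electroshock test in male CF1 mice (23-34 g). Compound given as a 0.5% methylcellulose suspension ip or po, with testing at 0.5 h after several doses. Endpoint is protection from tonic hind limb extension.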

Mus musculus [57] = test: Anticonvulsant activity was measured by maximal electroshock test on mice at 4 h at the dose of 300 mg/kg; number of animals protected/number of animals tested 1/1
Mus musculus [58] = organism: Mus musculus; test: Protective index (TD50/ED50) value in MES test in mice

## O=C1CC2(CCCC2)C(=O)N1OCc1ccccc1C(F)(F)F
Mus musculus [1]
  Ratio: 1
Mus musculus [2]
  Ratio: 0
Mus musculus [3]
  Ratio: 0
Mus musculus [4]
  Ratio: 0
Mus musculus [5]
  Ratio: 1
Mus musculus [6]
  Ratio: 0
Mus musculus [7]
  Ratio: 0
Mus musculus [8]
  Ratio: 0
Mus musculus [9]
  Ratio: 0
Mus musculus [10]
  Ratio: 0
Mus musculus [11]
  Ratio: 2
Mus musculus [12]
  Ratio: 5
Mus musculus [13]
  Ratio: 0
Mus musculus [14]
  Ratio: 0
Mus musculus [15]
  Ratio: 0
Mus musculus [16]
  Ratio: 0
Mus musculus [17]
  Ratio: 0
Mus musculus [18]
  Ratio: 0
Mus musculus [19]
  Ratio: 0
Mus musculus [20]
  Ratio: 2

## O=C1CC2(CCCC2)C(=O)N1OCc1cccc(Cl)c1
Mus musculus [21]
  Ratio: 0
Mus musculus [22]
  Ratio: 0
Mus musculus [23]
  Ratio: 0
Mus musculus [4]
  Ratio: 0
Mus musculus [5]
  Ratio: 1
Mus musculus [24]
  Ratio: 0
Mus musculus [25]
  Ratio: 2
Mus musculus [26]
  Ratio: 0
Mus musculus [27]
  Ratio: 2
Mus musculus [6]
  Ratio: 0
Mus musculus [8]
  Ratio: 0
Mus musculus [28]
  Ratio: 0
Mus musculus [29]
  Ratio: 0
Mus musculus [10]
  Ratio: 0
Mus musculus [30]
  Ratio: 0
Mus musculus [31]
  Ratio: 0
Mus musculus [32]
  Ratio: 0
Mus musculus [33]
  Ratio: 1
Mus musculus [34]
  Ratio: 0
Mus musculus [35]
  Ratio: 0
Mus musculus [36]
  Ratio: 4
Mus musculus [37]
  Ratio: 1
Mus musculus [38]
  Ratio: 0

## O=C1CC2(CCCC2)C(=O)N1OCc1ccc(Cl)cc1Cl
Mus musculus [39]
  Ratio: 0
Mus musculus [40]
  Protection: 25%
Mus musculus [41]
  Ratio: 1
Mus musculus [42]
  TPE: 0.5
Mus musculus [43]
  Ratio: 1
Mus musculus [44]
  Protection: 8.33%
Mus musculus [45]
  Ratio: 0
Mus musculus [46]
  Ratio: 1
Mus musculus [47]
  Ratio: 0
Mus musculus [48]
  Protection: 41.7%
Mus musculus [49]
  ED50: 190 mg/kg
Mus musculus [50]
  Protection: 62.5%
Mus musculus [51]
  Ratio: 0
Mus musculus [52]
  TPE: 1
Mus musculus [53]
  ED50: 241 mg/kg
Mus musculus [54]
  PI: 1.9
Mus musculus [55]
  Ratio: 1
Mus musculus [56]
  ED50: 216 mg/kg
Mus musculus [57]
  Ratio: 1
Mus musculus [58]
  PI: 1.5
